Assay results taken from PubChem BioAssay.
Records with an inconclusive call do not appear.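 Rule for the calls, unless noted: active = growth inhibition above 25% in both replicates, a cutoff set 3 SD above the mean; inconclusive = above 25% in only one replicate; inactive = the rest.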

Tests used:
[1] = OD615 S. cerevisiae growth inhibition, permissive medium, pilot counter-assay, permissive growth control for S. cerevisiae lifespan shortening project (AID 705); conditions: OD615, 24 h, at 10 µM, stronger effect = higher value
In short: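 assay system = Saccharomyces cerevisiae strain carrying genetically modified DeaD replicative-lifespan system | medium = SC raffinose/galactose permissive medium | dosing = 10 µM single dose, 0.25% DMSO | schedule = 24 h compound exposure at 30 °C after 4 h pre-growth | measured by = OD at 615 nm | read-out basis = growth inhibition from lowered OD615 after 24 h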

[2] = Restrictive medium S. cerevisiae growth inhibition, OD615, pilot screen of yeast lifespan reduction project, restrictive growth control (AID 706;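 active = growth inhibition above a set limit, 3 SD over mean compound inhibition, in both replicates, cut at about 43% in these data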;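 note: modified DeaD lifespan yeast strain shifted to restrictive glucose medium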); conditions: OD615, 48 h, at 10 µM, stronger effect = higher value
In short: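 Buffer or medium: CSMM-D glucose medium. Material: genetically modified Saccharomyces cerevisiae, DeaD replicative lifespan assay strain. Times: 48 h compound exposure at 30 °C. Measured by: optical density at 615 nm.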

[3] = viability gain of MRP-1-high H69AR cells under doxorubicin, pilot screen, MRP-1 activator project, CellTiter-Glo, duplicate (AID 807;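 active = viability increase at or above a cutoff of the median across tested compounds plus 3 SD, cut at about 8.5% in these data, passing the limit was not always enough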;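 note: compound pretreatment 18-22 h then 72 h combined with doxorubicin; 0% = doxorubicin alone and 100% = vehicle without doxorubicin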); conditions: H69AR viability with doxorubicin, CellTiter-Glo luminescence; at 10 µM; stronger effect = higher value
[4] = growth suppression of beta-catenin knockout HCT116, pilot screen, human colon tumor cells (AID 823;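 active = cell viability at or below a set limit in both duplicate runs, the limit being the all-compound median minus 4 SD, cut at about 23% in these data, passing the limit was not always enough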;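 note: 0% = wells killed by 20 µM Hyamine and 100% = untreated DMSO cell wells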); conditions: CellTiter-Glo, 60 h, at 10 µM, stronger effect = lower value
[5] = growth suppression of PTEN-deleted HCT116, pilot screen, cell-based, HCT116 clonal line, CellTiter-Glo (AID 824;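 active = viability at or below 27.92% in each of two runs, the all-compound median minus 4 SD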;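 note: 0% = 20 µM Hyamine control and 100% = vehicle cell control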); conditions: 60 h, at 10 µM, stronger effect = lower value
[6] = inhibitors of the yeast RAM network, pilot screen, dse1pr::URA3 reporter, 5-FOA selection (AID 869;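 active = inhibition over a set limit, the all-compound mean plus 3 SD, in both replicate runs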;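 note: 0% = DMSO wells with no growth and 100% = 10 µM 1-NA-PP1 with full growth; RAM network block rescues cells from 5-FOA so hits raise OD615 growth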); conditions: S. cerevisiae dse1pr::URA3 5-FOA growth, OD615, 2 d; at 10 µM; stronger effect = higher value; strain carries analog-sensitive mutant Cbk1 kinase
[7] = RAM signaling pathway blockade in yeast – S. cerevisiae, Pdr1DBD-CYC8 efflux-inhibited sensitized strain, primary screen (AID 1298;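 active = RAM network inhibition above 8.4% in each of two replicates, 3 SD over the compound average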;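 note: 0% = DMSO untreated cells without growth and 100% = 10 µM 1-NA-PP1 full growth; higher means more yeast growth rescued from 5-FOA killing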); conditions: S. cerevisiae cbk1-as DSE1-URA3 strain, 5-FOA growth OD615, 2 d; at 50 µM; stronger effect = higher value

COc1ccc(CNC(=O)CS(=O)Cc2nc(-c3ccccc3C)oc2C)cc1 (configuration not stated)
inactive: growth inhibition [1] -3.65% | growth inhibition [2] 10.4% | viability increase [3] -0.34% | viability [4] 96.7% | viability [5] 101% | inhibition [6] 0.275% | RAM network inhibition [7] 1.98%

O=C(c1ccc(CS(=O)(=O)c2ccccc2)o1)N1CCN(c2ncccn2)CC1
inactive: growth inhibition [1] 2.63% | growth inhibition [2] -5.3% | viability increase [3] -4.07% | viability [4] 104% | viability [5] 102% | inhibition [6] 0.185% | RAM network inhibition [7] 2.87%

CCOC(=O)NC(Nc1cc(C)ccn1)(C(F)(F)F)C(F)(F)F
inactive: growth inhibition [1] 0.885% | growth inhibition [2] -3.62% | viability increase [3] -1.93% | viability [4] 104% | viability [5] 100% | inhibition [6] 0.28% | RAM network inhibition [7] -1.18%

COc1ccc(OC)c2sc(NC(=O)c3ccc(Br)s3)nc12
inactive: growth inhibition [1] -1.73% | growth inhibition [2] -13% | viability increase [3] -3.64% | viability [4] 85.1% | viability [5] 59.5% | inhibition [6] 2.71% | RAM network inhibition [7] 2.69%

COc1ccc(C2/C(=C(/O)c3ccc(F)cc3)C(=O)C(=O)N2CCCN(C)C)cc1 (configuration not stated)
inactive: growth inhibition [1] -5.9% | growth inhibition [2] -4.55% | viability increase [3] -2.11% | viability [4] 104% | viability [5] 98.1% | inhibition [6] 0.345% | RAM network inhibition [7] 2.49%

Cn1c(C(=O)NCCN2CCN(Cc3ccccc3)CC2)cc2c(=O)n(C)c3ccccc3c21
inactive: growth inhibition [1] -0.4% | growth inhibition [2] 5.33% | viability increase [3] -6.61% | viability [4] 78.5% | viability [5] 79% | inhibition [6] -0.115% | RAM network inhibition [7] 2.19%

O=C(O)c1ccccc1SC1CC(=O)N(C2CCCCC2)C1=O (configuration not stated)
inactive: growth inhibition [1] -14.3% | growth inhibition [2] -1.75% | viability increase [3] -2.78% | viability [4] 90.7% | viability [5] 94.3% | inhibition [6] 1.17% | RAM network inhibition [7] 1.06%

COc1ccc(-c2oc(/N=C/N3CCOCC3)c(C#N)c2-c2ccc(OC)cc2)cc1
inactive: growth inhibition [1] -10.1% | growth inhibition [2] -18.7% | viability increase [3] -0.81% | viability [4] 88.6% | viability [5] 83.4% | inhibition [6] 2.25% | RAM network inhibition [7] 2.33%

Cc1ccc(-n2nc(C)c3c(C)c(CCC(=O)NCc4ccco4)c(C)nc32)cc1
inactive: growth inhibition [1] -15% | growth inhibition [2] -9.24% | viability increase [3] -3.52% | viability [4] 84.7% | viability [5] 75.5% | inhibition [6] 0.985% | RAM network inhibition [7] 4.13%

CCOC(=O)C1CCN(C(=O)COc2cc(C)c(Br)c(C)c2)CC1
inactive: growth inhibition [1] -2.41% | growth inhibition [2] -16.5% | viability increase [3] -3.43% | viability [4] 94.4% | viability [5] 85.3% | inhibition [6] 1.47% | RAM network inhibition [7] 1.59%

CCOC(=O)CSc1nc2c(c(=O)n1-c1ccc(OC)cc1)SCC2
inactive: growth inhibition [1] -4.98% | growth inhibition [2] -0.425% | viability increase [3] 0.37% | viability [4] 99.5% | viability [5] 98.6% | inhibition [6] 1.04% | RAM network inhibition [7] 7.6%

COc1ccc(N(CC(=O)NCc2cccs2)S(=O)(=O)c2cccnc2)cc1
inactive: growth inhibition [1] 5.41% | growth inhibition [2] 4.48% | viability increase [3] -0.05% | viability [4] 107% | viability [5] 106% | inhibition [6] 0.045% | RAM network inhibition [7] 7.1%

Cc1cc(OCC(=O)N(C)C)c2c(-c3ccccc3)cc(=O)oc2c1
inactive: growth inhibition [1] -3.89% | growth inhibition [2] 2.71% | viability increase [3] -3.03% | viability [4] 97.4% | viability [5] 94.7% | inhibition [6] 0.915% | RAM network inhibition [7] 5.21%

COC(=O)C1CCN(C(c2cc(OC)c(OC)c(OC)c2)c2sc3nc(C)nn3c2O)CC1 (configuration not stated)
inactive: growth inhibition [1] -10.8% | growth inhibition [2] -17.2% | viability increase [3] -1.81% | viability [4] 102% | viability [5] 93% | inhibition [6] 2.08% | RAM network inhibition [7] 3.91%

CC(C)C(=O)N1CCN(c2ccccc2N)CC1
inactive: growth inhibition [1] -9.49% | growth inhibition [2] -20.2% | viability increase [3] -1.42% | viability [4] 102% | viability [5] 95.8% | inhibition [6] 1.55% | RAM network inhibition [7] 1.34%

Cc1ccc2nc(NC(=O)c3ccc(Cl)s3)sc2c1
inactive: growth inhibition [1] -17.2% | growth inhibition [2] -14.8% | viability increase [3] -6.45% | viability [4] 64.5% | viability [5] 63% | inhibition [6] 1.35% | RAM network inhibition [7] 2.06%

Cc1cc(-n2nc(C)cc2C)nc(NS(=O)(=O)c2ccccc2)n1
inactive: growth inhibition [1] -11.4% | growth inhibition [2] -20.8% | viability increase [3] -2.09% | viability [4] 94.8% | viability [5] 94.3% | inhibition [6] 2.98% | RAM network inhibition [7] 4.2%

O=C(Cn1cc2c(n1)CCCC2)NCCCN1CCN(Cc2ccccc2)CC1
inactive: growth inhibition [1] -1.54% | growth inhibition [2] -1.17% | viability increase [3] -2.71% | viability [4] 91.5% | viability [5] 93.2% | inhibition [6] 0.61% | RAM network inhibition [7] -0.1%

OCCOCCn1c(-c2ccccc2)nc(=S)c2c1CCCC2
inactive: growth inhibition [1] -3.65% | growth inhibition [2] 14.6% | viability increase [3] -0.07% | viability [4] 102% | viability [5] 106% | inhibition [6] 0.73% | RAM network inhibition [7] 6.53%

CC(C)N(Cc1nc(-c2ccccc2)no1)S(=O)(=O)c1ccccc1
inactive: growth inhibition [1] -10.8% | growth inhibition [2] -9.29% | viability increase [3] 1.67% | viability [4] 89.3% | viability [5] 79.5% | inhibition [6] 0.555% | RAM network inhibition [7] 4.95%

CN1C(=O)c2cccc(NC(=O)Cc3ccccc3)c2C1=O
inactive: growth inhibition [1] 1.68% | growth inhibition [2] 15.6% | viability increase [3] -1.47% | viability [4] 111% | viability [5] 91.1% | inhibition [6] 0.625% | RAM network inhibition [7] -0.88%

O=C(CCCC(=O)n1cnc2ccccc21)n1cnc2ccccc21
inactive: growth inhibition [1] -3.46% | growth inhibition [2] 4.09% | viability increase [3] -1.98% | viability [4] 96.2% | viability [5] 92.9% | inhibition [6] 1.08% | RAM network inhibition [7] 0.98%

Cc1csc2nc(CNC(=O)CCC(=O)O)cn12
inactive: growth inhibition [1] -8.41% | growth inhibition [2] -2.59% | viability increase [3] -0.98% | viability [4] 101% | viability [5] 99.5% | inhibition [6] 1.4% | RAM network inhibition [7] 2.71%

CCC(C)NC(=O)Cn1cc2c(n1)CCC(C)C2 (configuration not stated)
inactive: growth inhibition [1] -6.78% | growth inhibition [2] 6.43% | viability increase [3] -1.54% | viability [4] 103% | viability [5] 97.3% | inhibition [6] 0.14% | RAM network inhibition [7] 0.42%

CC(=O)N1CCc2cc(C(=O)CN3CCN(C(=O)c4ccco4)CC3)ccc21
inactive: growth inhibition [1] 4.58% | growth inhibition [2] 3.74% | viability increase [3] -2.02% | viability [4] 105% | viability [5] 93.3% | inhibition [6] 3.93% | RAM network inhibition [7] 2.07%

O=C1c2ccccc2C(=O)N1CCc1nc2ccccc2c(=O)n1Cc1ccco1
inactive: growth inhibition [1] -8.88% | growth inhibition [2] -1.42% | viability increase [3] -3.47% | viability [4] 89.7% | viability [5] 88.6% | inhibition [6] 1.29% | RAM network inhibition [7] 1.59%

CCOC(=O)Cn1c(=O)oc2cc(S(=O)(=O)Nc3c(C)cc(C)cc3C)ccc21
inactive: growth inhibition [1] -11.4% | growth inhibition [2] -14.1% | viability increase [3] -2.56% | viability [4] 94.5% | viability [5] 95.3% | inhibition [6] 0.86% | RAM network inhibition [7] 4.9%

CCCSC1=N/C(=C\c2ccsc2)C(=O)S1
inactive: growth inhibition [1] -10.5% | growth inhibition [2] -3.12% | viability increase [3] -0.76% | viability [4] 95.1% | viability [5] 99.2% | inhibition [6] 0.72% | RAM network inhibition [7] 9.91%

CC(=O)c1c(C)[nH]c(C(=O)Nc2cc(C)ccc2C)c1C
inactive: growth inhibition [1] 8.06% | growth inhibition [2] -8.57% | viability increase [3] -1.16% | viability [4] 98.5% | viability [5] 96.6% | inhibition [6] 2.14% | RAM network inhibition [7] 1.74%

CCCc1nc(N2CCN(C)CC2)c2sc(=S)n(-c3ccccc3)c2n1
inactive: growth inhibition [1] -8.52% | growth inhibition [2] 17.7% | viability increase [3] -2.47% | viability [4] 83.8% | viability [5] 82.6% | inhibition [6] 0.39% | RAM network inhibition [7] 6.13%

O=C(O)CCCCCN1C(=O)C(=O)/C(=C(/O)c2ccccc2)C1c1ccccc1 (configuration not stated)
inactive: growth inhibition [1] -21.2% | growth inhibition [2] -18.6% | viability increase [3] 0.21% | viability [4] 100% | viability [5] 103% | inhibition [6] 3.47% | RAM network inhibition [7] 2.1%

Cc1ccc(N(C(C)C(=O)O)S(=O)(=O)c2c(C)[nH]c(=O)[nH]c2=O)cc1 (configuration not stated)
inactive: growth inhibition [1] 1.15% | growth inhibition [2] 11.8% | viability increase [3] -0.92% | viability [4] 102% | viability [5] 94.5% | inhibition [6] 0.555% | RAM network inhibition [7] -0.47%

CCN(CC)C(=O)Cn1c(=O)n(-c2ccccc2)c(=O)n1CC(=O)N(CC)CC
inactive: growth inhibition [1] -4.64% | growth inhibition [2] 2.5% | viability increase [3] -1.25% | viability [4] 103% | viability [5] 97.4% | inhibition [6] 1.29% | RAM network inhibition [7] 1.08%

CC(=O)c1c(N2CCN(c3ccccc3)CC2)nc(=S)n(-c2ccccc2)c1C
inactive: growth inhibition [1] 3.6% | growth inhibition [2] 15.2% | viability increase [3] -3.16% | viability [4] 92.9% | viability [5] 99.9% | inhibition [6] 0.91% | RAM network inhibition [7] 6.47%

O=C(Nc1cccc2ccccc12)N1CCN(c2ccc(F)cc2)CC1
inactive: growth inhibition [1] -12.3% | growth inhibition [2] -14.3% | viability increase [3] -1.74% | viability [4] 98.6% | viability [5] 98.8% | inhibition [6] 1.88% | RAM network inhibition [7] 3.08%

CCC(C)NC(=O)c1cc(-c2ccccc2O)on1 (configuration not stated)
inactive: growth inhibition [1] -10.7% | growth inhibition [2] -4.76% | viability increase [3] -1.23% | viability [4] 94% | viability [5] 86.2% | inhibition [6] 1.73% | RAM network inhibition [7] 2.61%
